Active and inactive are the calls of the source. No cut-off for these calls is given here.
What was measured:
[1] = Acute toxicity in ICR mouse assessed as survival at 400 mg/kg, ip measured on day 14; format: organism-based; conditions: in vivo
Summary of the method: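 Male and female ICR mice (7 weeks), randomized, 10 per group, given one intraperitoneal dose at 200, 250, 300, 350, 400 or 450 mg/kg. Animals were watched for abnormal behaviour and deaths up to two weeks. Deaths were tallied at 1 h, 4 h, day 3 and days 4-14, with survival on day 14. LD50 was calculated with 95% confidence limits.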

[2] = Antiproliferative activity against human LTEP-G2 cells after 72 hrs by MTT assay; format: functional, cell-based
Summary of the method: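 Cells (A549, A549/DDP, SPC-A-1, LTEP-G-2, non-tumor bronchial epithelial HBE) were exposed in triplicate to vehicle or compound for 72 h. MTT (5 mg/mL in PBS) was then added for 4 h, formazan was dissolved in DMSO, and absorbance was read at 570 nm. IC50 values were derived from viability.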

[3] = target: Thioredoxin reductase (Homo sapiens, UniProt Q16881+Q9NNW7+Q86VQ6); assay: Inhibition of thioredoxin reductase (unknown origin) after 2 hrs by DTNB dye based microplate spectrophotometry; format: protein assay
Summary of the method: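 NADPH-reduced TrxR (0.16 µM) was preincubated in triplicate with vehicle DMSO (0.1%, v/v) or varying compound concentrations for 2 h. It was then reacted with 2 mM DTNB and 200 µM NADPH for 3 min, and absorbance was read at 412 nm. IC50 was derived.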

[4] = system: A549; assay: Induction of apoptosis in human A549 cells assessed as increase in cleaved PARP level at 2.1 to 4.2 uM after 24 hrs by Western blot method; format: functional, cell-based
Summary of the method: (§1)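 Cells were plated at 1 × 10^6/well overnight, then treated 24 h with vehicle DMSO (0.1%, v/v) or compound (A549, 2.1 or 4.2 µM; A549/DDP, 0.6 or 1.2 µM). Lysis was at 4 °C. Lysates were run on SDS-PAGE (7.5% gel, 20 µg/lane) and immunoblotted with ECL detection; phospho-Akt Ser473 and phospho-ERK Thr202/Tyr204 were probed. Bands were normalized to GAPDH (TrxR, Trx) or β-actin. Three independent experiments were run.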

[5] = system: A549; assay: Effect on ERK expression in human A549 cells at 2.1 to 4.2 uM after 24 hrs by Western blot method; format: functional, cell-based; summary of the method: as §1
[6] = system: A549/CDDP; assay: Induction of ROS generation in human A549/CDDP cells 0.6 to 1.2 uM after 60 mins by DHE staining-based fluorescence assay in presence of NAC; format: functional, cell-based
[7] = Toxicity in BALB/c nude mouse xenografted with human A549/CDDP cells assessed as body weight at 40 mg/kg, ip administered daily for 15 consecutive days measured on day 15 (reference value: 21 +/- 1.28 g); format: organism-based; conditions: in vivo
Summary of the method: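 Athymic BALB/c nude mice of both sexes, 4-5 weeks, inoculated subcutaneously with A549/DDP cells (1 × 10^7/mouse). Once tumors reached 180-200 mm3, mice were randomized and given ip dosing daily for 15 consecutive days. Vehicle was PBS/DMSO/cremophor-EL (8:1:1), given at the same volume to controls. Body weight was recorded on day 1 and day 15. Reported as mean ± SD, n = 8.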

[8] = system: A549/CDDP; assay: Inhibition of NFkappaB phosphorylation in human A549/CDDP cells at 0.6 to 1.2 uM after 24 hrs by Western blot method; format: cell-based; summary of the method: as §1
[9] = Toxicity in BALB/c nude mouse xenografted with human A549/CDDP cells assessed as body weight at 40 mg/kg, ip administered daily for 15 consecutive days measured on day 1 (reference value: 19.3 +/- 1.55 g); format: organism-based; conditions: in vivo
[10] = system: A549; assay: Decrease in TrxR expression in human A549 cells at 2.1 to 4.2 uM after 24 hrs by Western blot method; format: functional, cell-based; summary of the method: as §1

## COc1cc(/C=C/C(=O)/C=C/c2nc(C)c(C)nc2C)ccc1O
[1]
  survival at 14 day: 10%
[2]
  IC50: 2.88 µM
[3]
  IC50: 2.95 µM
[4]
  Activity: Active
[5]
  Activity: inactive
[6]
  Activity: inactive
[7]
  Activity: 19.6 g
[8]
  inhibition: Active
[9]
  Activity: 19.9 g
[10]
  Activity: Active

From ChEMBL document CHEMBL4428026, “Discovery of New Monocarbonyl Ligustrazine-Curcumin Hybrids for Intervention of Drug-Sensitive and Drug-Resistant Lung Cancer” (J Med Chem, 2016)
